Reference: ChEMBL document CHEMBL1134762, “Synthesis and antibacterial evaluation of certain quinolone derivatives” (2001)
In brackets after ≈: the same amount, converted by molar mass.

Tests used:
Assay type in all cases: functional
Enterococcus faecalis = assay: Antibacterial activity tested against vancomycin-resistant Enterococcus faecalis
Procedure, shortened: (§1)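 Broth MIC against clinical isolates (S. pneumoniae, VRE E. faecalis) in tryptic soy broth with 7% calf serum, inoculum 1-5 × 10^5 CFU/mL. DMSO serial dilutions gave 1% final DMSO and a 300 µM highest concentration. Plates were incubated 20-72 h at 37 °C and read by turbidity or microscopy. Vehicle and reference controls were included; run in duplicate.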

Streptococcus pneumoniae = assay: Antibacterial activity tested against ampicillin and erythromycin-resistant Streptococcus pneumoniae; procedure, shortened: as §1
Staphylococcus aureus = assay: Antibacterial activity against methicillin-resistant Staphylococcus aureus
Procedure, shortened: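 Broth dilution MIC against MRSA in Mueller-Hinton broth with 1-5 × 10^5 CFU/mL inoculum. Compounds were serially diluted in DMSO (final DMSO 1%, top concentration 300 µM) and incubated 20-72 h at 37 °C. MIC was read by visual turbidity or microscopy. Vehicle and reference agents served as controls; run in duplicate.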

SMILES | MIC (Enterococcus faecalis) | MIC (Streptococcus pneumoniae) | MIC (Staphylococcus aureus)
CCn1cc(C(=O)O)c(=O)c2cc(F)c(N3CCNCC3)c(F)c21 | 18.5 µM (≈ 6.24 µg/mL) | 18.5 µM (≈ 6.24 µg/mL) | 2.31 µM (≈ 0.779 µg/mL)
CCn1cc(C(=O)O)c(=O)c2cc(F)c(N3CCN(CC(=O)c4ccc(OC)cc4)CC3)cc21 | > 200 µM | > 200 µM | 6.7 µM (≈ 3.13 µg/mL)
O=C(O)c1cn(-c2ccc([N+](=O)[O-])cc2)c2cc(N3CCN(C/C(=N\O)c4ccc(F)cc4)CC3)c(F)cc2c1=O | > 200 µM | > 200 µM | > 200 µM
CCn1cc(C(=O)O)c(=O)c2cc(F)c(N3CCN(C/C(=N\O)c4ccc(F)cc4)CC3)c(F)c21 | 2.05 µM (≈ 1 µg/mL) | 6.14 µM (≈ 3 µg/mL) | 0.61 µM (≈ 0.298 µg/mL)
Nc1ccc(-n2cc(C(=O)O)c(=O)c3cc(F)c(N4CCNCC4)cc32)c(F)c1 | 15.6 µM (≈ 6.25 µg/mL) | 3.9 µM (≈ 1.56 µg/mL) | 0.97 µM (≈ 0.388 µg/mL)
COc1ccc(/C(CN2CCN(c3cc4c(cc3F)c(=O)c(C(=O)O)cn4-c3ccc([N+](=O)[O-])cc3F)CC2)=N/O)cc1 | 5.27 µM (≈ 3.13 µg/mL) | 1.31 µM (≈ 0.778 µg/mL) | 0.34 µM (≈ 0.202 µg/mL)
CCn1cc(C(=O)O)c(=O)c2cc(F)c(N3CCN(C/C(=N/NC(N)=O)c4ccccc4)CC3)c(F)c21 | 6.11 µM (≈ 3.13 µg/mL) | 6.11 µM (≈ 3.13 µg/mL) | 0.39 µM (≈ 0.2 µg/mL)
CCn1cc(C(=O)O)c(=O)c2cc(F)c(N3CCN(C/C(=N\OC)c4ccc(OC)cc4)CC3)cc21 | 12.6 µM (≈ 6.26 µg/mL) | 12.6 µM (≈ 6.26 µg/mL) | 1.57 µM (≈ 0.78 µg/mL)
O=C(O)c1cn(-c2ccc([N+](=O)[O-])cc2F)c2cc(N3CCNCC3)c(F)cc2c1=O | 29 µM (≈ 12.5 µg/mL) | 0.46 µM (≈ 0.198 µg/mL) | 7.27 µM (≈ 3.13 µg/mL)
CCn1cc(C(=O)O)c(=O)c2cc(F)c(N3CCN(C/C(=N/N=C(/N)S)c4ccccc4)CC3)c(F)c21 | > 200 µM | > 200 µM | 0.74 µM (≈ 0.391 µg/mL)
CCn1cc(C(=O)O)c(=O)c2cc(F)c(N3CCN(CC(=O)c4ccccc4)CC3)cc21 | > 200 µM | > 200 µM | 7.15 µM (≈ 3.13 µg/mL)
COc1ccc(C(=O)CN2CCN(c3cc4c(cc3F)c(=O)c(C(=O)O)cn4-c3ccc([N+](=O)[O-])cc3F)CC2)cc1 | 43.2 µM (≈ 25 µg/mL) | 5.41 µM (≈ 3.13 µg/mL) | 2.7 µM (≈ 1.56 µg/mL)
CCn1cc(C(=O)O)c(=O)c2cc(F)c(N3CCN(C/C(=N/NC(N)=O)c4ccccc4)CC3)cc21 | 25.3 µM (≈ 12.5 µg/mL) | 25.3 µM (≈ 12.5 µg/mL) | 3.15 µM (≈ 1.56 µg/mL)
COc1ccc(C(=O)CN2CCN(c3cc4c(cc3F)c(=O)c(C(=O)O)cn4-c3ccc([N+](=O)[O-])cc3)CC2)cc1 | > 200 µM | > 200 µM | 5.58 µM (≈ 3.13 µg/mL)
CCn1cc(C(=O)O)c(=O)c2cc(F)c(N3CCN(CC(=O)c4ccc(Cl)cc4)CC3)cc21 | > 200 µM | > 200 µM | > 200 µM
COc1ccc(/C(CN2CCN(c3cc4c(cc3F)c(=O)c(C(=O)O)cn4-c3ccc(N)cc3F)CC2)=N/O)cc1 | 5.32 µM (≈ 3 µg/mL) | 1.77 µM (≈ 0.998 µg/mL) | 0.53 µM (≈ 0.299 µg/mL)
CCn1cc(C(=O)O)c(=O)c2cc(F)c(N3CCN(C/C(=N\O)c4ccc(Cl)cc4)CC3)c(F)c21 | 19.8 µM (≈ 10 µg/mL) | 19.8 µM (≈ 10 µg/mL) | 0.59 µM (≈ 0.298 µg/mL)

SMILES | MIC (Enterococcus faecalis) | MIC (Streptococcus pneumoniae) | MIC (Staphylococcus aureus)
CCn1cc(C(=O)O)c(=O)c2cc(F)c(N3CCN(C/C(=N\O)c4ccc(OC)cc4)CC3)c(F)c21 | 3.12 µM (≈ 1.56 µg/mL) | 6.25 µM (≈ 3.13 µg/mL) | 0.2 µM (≈ 0.1 µg/mL)
CCn1cc(C(=O)O)c(=O)c2cc(F)c(N3CCN(C/C(=N/N=C(/N)S)c4ccccc4)CC3)cc21 | 12.2 µM (≈ 6.23 µg/mL) | 24.5 µM (≈ 12.5 µg/mL) | 1.53 µM (≈ 0.781 µg/mL)
COc1ccc(/C(CN2CCN(c3cc4c(cc3F)c(=O)c(C(=O)O)cn4-c3ccc([N+](=O)[O-])cc3)CC2)=N/O)cc1 | 21.7 µM (≈ 12.5 µg/mL) | 10.9 µM (≈ 6.27 µg/mL) | 1.36 µM (≈ 0.783 µg/mL)
CCn1cc(C(=O)O)c(=O)c2cc(F)c(N3CCN(C/C(=N\O)c4ccc(F)cc4)CC3)cc21 | > 200 µM | > 200 µM | 2.13 µM (≈ 1 µg/mL)
CCn1cc(C(=O)O)c(=O)c2cc(F)c(N3CCN(C/C(=N\O)c4ccc(Cl)cc4)CC3)cc21 | > 200 µM | > 200 µM | > 200 µM
CCn1cc(C(=O)O)c(=O)c2cc(F)c(N3CCN(C/C(=N\O)c4ccccc4)CC3)cc21 | > 200 µM | > 200 µM | 0.44 µM (≈ 0.199 µg/mL)
O=C(CN1CCN(c2cc3c(cc2F)c(=O)c(C(=O)O)cn3-c2ccc([N+](=O)[O-])cc2)CC1)c1ccc(F)cc1 | > 200 µM | > 200 µM | > 200 µM
CCn1cc(C(=O)O)c(=O)c2cc(F)c(N3CCN(C/C(=N\O)c4ccc(OC)cc4)CC3)cc21 | 3.23 µM (≈ 1.56 µg/mL) | 13 µM (≈ 6.27 µg/mL) | 0.41 µM (≈ 0.198 µg/mL)
CCn1cc(C(=O)O)c(=O)c2cc(F)c(N3CCN(CC(=O)c4ccccc4)CC3)c(F)c21 | 13.7 µM (≈ 6.24 µg/mL) | 13.7 µM (≈ 6.24 µg/mL) | 1.71 µM (≈ 0.779 µg/mL)
COc1ccc(C(=O)CN2CCN(c3cc4c(cc3F)c(=O)c(C(=O)O)cn4-c3ccc(N)cc3F)CC2)cc1 | 5.47 µM (≈ 3 µg/mL) | 1.82 µM (≈ 0.998 µg/mL) | 0.55 µM (≈ 0.302 µg/mL)
CCn1cc(C(=O)O)c(=O)c2cc(F)c(N3CCN(C/C(=N\OC)c4ccc(Cl)cc4)CC3)cc21 | > 200 µM | > 200 µM | 
CCn1cc(C(=O)O)c(=O)c2cc(F)c(N3CCN(CC(=O)c4ccc(OC)cc4)CC3)c(F)c21 | > 200 µM | > 200 µM | 0.62 µM (≈ 0.301 µg/mL)
CCn1cc(C(=O)O)c(=O)c2cc(F)c(N3CCN(C/C(=N\N)c4ccc(F)cc4)CC3)cc21 | 26.6 µM (≈ 12.5 µg/mL) | 26.6 µM (≈ 12.5 µg/mL) | 1.66 µM (≈ 0.779 µg/mL)
CCn1cc(C(=O)O)c(=O)c2cc(F)c(N3CCN(CC(=O)c4ccc(F)cc4)CC3)cc21 | > 200 µM | > 200 µM | 6.87 µM (≈ 3.13 µg/mL)
CCn1cc(C(=O)O)c(=O)c2cc(F)c(N3CCN(C/C(=N\OC)c4ccc(Cl)cc4)CC3)c(F)c21 | > 200 µM | > 200 µM | > 200 µM
CCn1cc(C(=O)O)c(=O)c2cc(F)c(N3CCNCC3)cc21 [NORFLOXACIN] | 9.8 µM (≈ 3.13 µg/mL) | 19.6 µM (≈ 6.26 µg/mL) | 4.89 µM (≈ 1.56 µg/mL)
